# Activity calls are given as the source filed them. The rule behind the calls is not given here.
# Legend:
# [1] = molecular target: Histone deacetylase 5 (Homo sapiens) (UniProt Q9UQL6); assay: Inhibition of full length N-terminal GST-tagged human HDAC5 expressed in baculovirus infected Sf9 insect cells using BPS HDAC class 2a substrate at 10 uM after 30 mins by fluorescence assay relative to control
# In short: (§1)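 Run by a contract lab. Compound incubated with HDAC enzyme, substrate, bovine serum albumin and HDAC buffer in duplicate for 30 min at 37 °C. Quenched with HDAC developer, 15 min at room temperature, fluorescence read at ex 360/em 460 nm. Activity taken as (F−Fb)/(Ft−Fb) against blank and solvent control wells; IC50 from curve fitting.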
# [2] = molecular target: T1, Histone deacetylase 8 (Homo sapiens) (UniProt Q9BY41); assay: Inhibition of full length C-terminal His-tagged human HDAC8 expressed in baculovirus infected Sf9 insect cells using BPS HDAC class 2a substrate at 10 uM after 30 mins by fluorescence assay relative to control; in short: as §1
# T1 sequence (whole entry): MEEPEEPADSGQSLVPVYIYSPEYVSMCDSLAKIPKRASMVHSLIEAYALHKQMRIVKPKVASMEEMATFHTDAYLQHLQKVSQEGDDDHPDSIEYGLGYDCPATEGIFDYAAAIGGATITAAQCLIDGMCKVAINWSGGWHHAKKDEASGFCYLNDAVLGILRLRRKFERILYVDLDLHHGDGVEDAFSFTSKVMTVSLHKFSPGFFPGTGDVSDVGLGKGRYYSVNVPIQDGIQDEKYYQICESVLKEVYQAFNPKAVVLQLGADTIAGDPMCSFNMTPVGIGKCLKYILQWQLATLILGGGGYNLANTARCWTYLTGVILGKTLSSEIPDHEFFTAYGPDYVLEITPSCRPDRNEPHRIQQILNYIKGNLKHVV
# HCT-116 [3] = assay: Cytotoxicity against human HCT116 cells assessed as change in cell viability at 10 uM after 48 hrs by MTT assay; format: functional, cell-based
# In short: (§2)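 Cells grown in DMEM with 10% FBS, 37 °C, 5% CO2; 1 × 10^4 cells per well plated and left 24 h, then exposed to a range of compound concentrations or vehicle (1% EtOH) for 48 h. Viability read by MTT.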
# Histone deacetylase 1 = Histone deacetylase 1 (Homo sapiens, UniProt Q13547); assay: Inhibition of recombinant full length C-terminal His/FLAG-tagged human HDAC1 expressed in baculovirus infected Sf9 insect cells using BPS HDAC substrate 3 at 10 uM after 30 mins by fluorescence assay relative to control; in short: as §1
# Histone deacetylase 2 = Histone deacetylase 2 (Homo sapiens, UniProt Q92769); assay: Inhibition of full length C-terminal FLAG-tagged human HDAC2 expressed in baculovirus infected Sf9 insect cells using BPS HDAC substrate 3 at 10 uM after 30 mins by fluorescence assay relative to control; in short: as §1
# [4] = molecular target: T2, Protein deacetylase HDAC6 (Homo sapiens) (UniProt Q9UBN7); assay: Inhibition of full length N-terminal GST-tagged human HDAC6 expressed in baculovirus infected Sf9 insect cells using HDAC substrate 3 after at 10 uM 30 mins by fluorescence assay relative to control; in short: as §1
# T2 sequence (whole entry): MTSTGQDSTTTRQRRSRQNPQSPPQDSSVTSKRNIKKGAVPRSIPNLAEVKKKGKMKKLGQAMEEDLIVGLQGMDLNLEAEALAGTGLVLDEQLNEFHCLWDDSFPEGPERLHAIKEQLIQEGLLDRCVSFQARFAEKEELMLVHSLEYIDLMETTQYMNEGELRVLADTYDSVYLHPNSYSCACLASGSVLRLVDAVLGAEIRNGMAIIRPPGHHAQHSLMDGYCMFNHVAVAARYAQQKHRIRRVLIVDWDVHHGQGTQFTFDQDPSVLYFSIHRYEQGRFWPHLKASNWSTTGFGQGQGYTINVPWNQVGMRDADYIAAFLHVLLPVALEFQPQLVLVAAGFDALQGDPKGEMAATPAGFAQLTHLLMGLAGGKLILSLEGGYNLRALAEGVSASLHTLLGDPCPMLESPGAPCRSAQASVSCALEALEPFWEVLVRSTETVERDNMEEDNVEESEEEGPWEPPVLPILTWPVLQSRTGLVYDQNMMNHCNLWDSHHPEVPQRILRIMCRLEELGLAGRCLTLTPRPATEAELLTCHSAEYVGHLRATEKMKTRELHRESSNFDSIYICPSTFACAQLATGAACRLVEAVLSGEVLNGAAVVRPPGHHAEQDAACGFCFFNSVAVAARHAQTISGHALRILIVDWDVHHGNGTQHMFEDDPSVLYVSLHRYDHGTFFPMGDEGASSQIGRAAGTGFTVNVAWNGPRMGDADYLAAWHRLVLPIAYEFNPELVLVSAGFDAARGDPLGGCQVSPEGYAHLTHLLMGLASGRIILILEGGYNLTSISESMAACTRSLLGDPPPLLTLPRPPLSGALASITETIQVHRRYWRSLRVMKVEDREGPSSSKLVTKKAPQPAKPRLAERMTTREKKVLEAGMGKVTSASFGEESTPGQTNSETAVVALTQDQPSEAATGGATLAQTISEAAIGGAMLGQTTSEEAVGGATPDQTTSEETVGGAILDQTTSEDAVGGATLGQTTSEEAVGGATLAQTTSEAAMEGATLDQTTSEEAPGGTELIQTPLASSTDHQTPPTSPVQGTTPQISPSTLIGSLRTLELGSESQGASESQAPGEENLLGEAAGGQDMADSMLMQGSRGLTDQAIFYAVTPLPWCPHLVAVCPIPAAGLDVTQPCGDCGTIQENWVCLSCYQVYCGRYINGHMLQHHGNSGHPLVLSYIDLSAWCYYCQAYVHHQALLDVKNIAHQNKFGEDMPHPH
# MDA-MB-231 [5] = assay: Cytotoxicity against human MDA-MB-231 cells assessed as change in cell viability at 10 uM after 48 hrs by MTT assay; format: functional, cell-based; in short: as §2
# [6] = molecular target: Histone deacetylase 3/Nuclear receptor corepressor 2 (HDAC3/NCoR2) (Homo sapiens, UniProt O15379); assay: Inhibition of full length human C-terminal His-tagged HDAC3/N-terminal GST-tagged NCOR2 (395 to 489 residues) expressed in baculovirus infected Sf9 insect cells using BPS HDAC substrate 3 after 30 mins by fluorescence assay
# In short: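 Run by a contract lab. Compound incubated with HDAC enzyme, substrate, bovine serum albumin and HDAC buffer in duplicate for 30 min at 37 °C. Activity taken as (F−Fb)/(Ft−Fb) against blank and solvent control wells; IC50 from curve fitting.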
# [7] = molecular target: T3, Polyamine deacetylase HDAC10 (Homo sapiens) (UniProt Q969S8); assay: Inhibition of N-terminal GST-tagged/C-terminal His-tagged human HDAC10 (1 to 481 residues) expressed in baculovirus infected Sf9 insect cells using BPS HDAC substrate 3 at 10 uM after 30 mins by fluorescence assay relative to control; in short: as §1
# T3 sequence (whole entry): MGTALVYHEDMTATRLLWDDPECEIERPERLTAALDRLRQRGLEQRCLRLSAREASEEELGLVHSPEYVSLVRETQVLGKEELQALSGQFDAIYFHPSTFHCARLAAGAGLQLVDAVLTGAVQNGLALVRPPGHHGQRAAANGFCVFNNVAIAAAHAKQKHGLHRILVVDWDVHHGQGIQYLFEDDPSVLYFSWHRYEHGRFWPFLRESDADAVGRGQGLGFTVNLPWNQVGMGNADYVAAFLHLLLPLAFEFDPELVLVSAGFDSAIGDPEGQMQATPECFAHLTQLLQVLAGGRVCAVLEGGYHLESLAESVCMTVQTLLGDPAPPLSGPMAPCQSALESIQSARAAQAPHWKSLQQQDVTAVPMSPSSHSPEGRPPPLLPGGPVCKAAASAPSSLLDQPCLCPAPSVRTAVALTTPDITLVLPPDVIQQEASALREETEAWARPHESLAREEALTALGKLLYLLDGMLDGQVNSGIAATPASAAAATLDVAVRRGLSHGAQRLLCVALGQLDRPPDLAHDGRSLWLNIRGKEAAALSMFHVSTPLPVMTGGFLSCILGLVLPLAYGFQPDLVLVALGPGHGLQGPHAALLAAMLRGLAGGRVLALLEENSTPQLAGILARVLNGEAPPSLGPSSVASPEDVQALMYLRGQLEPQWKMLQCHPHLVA
# [8] = molecular target: Histone deacetylase 3/Nuclear receptor corepressor 2 (HDAC3/NCoR2) (Homo sapiens) (UniProt O15379+Q9Y618); assay: Inhibition of full length human C-terminal His-tagged HDAC3/N-terminal GST-tagged NCOR2 (395 to 489 residues) expressed in baculovirus infected Sf9 insect cells using BPS HDAC substrate 3 at 10 uM after 30 mins by fluorescence assay relative to control; in short: as §1
# Homo sapiens [9] = species: Homo sapiens; assay: Inhibition of class 1 HDAC in human MDA-MB-231 cells assessed as hyperacetylation of histone H3 (Lys9/14) measured at 8 hrs post treatment by immunoblot analysis; format: cell-based
# In short: (§3)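 Cells in DMEM/10% FBS; 4 × 10^5 cells seeded in 60-mm dishes overnight, then treated for 8 h with 0–10 μM (final) compound or vehicle (1% EtOH). Whole-cell lysates loaded at equal protein (BCA), run on SDS-PAGE, blotted to PVDF and probed with anti-acetyl histone H3 (Lys9/14); β-actin also probed. Chemiluminescent detection.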
# HCT-116 [10] = assay: Cytotoxicity against human HCT116 cells assessed as reduction in cell viability after 48 hrs by MTT assay; format: functional, cell-based; conditions: HCT-116, 48 h; in short: as §2
# MDA-MB-231 [11] = assay: Cytotoxicity against human MDA-MB-231 cells assessed as reduction in cell viability after 48 hrs by MTT assay; format: functional, cell-based; conditions: MDA-MB-231, 48 h; in short: as §2
# Homo sapiens [12] = species: Homo sapiens; assay: Inhibition of class 1 HDAC in human HCT116 cells assessed as hyperacetylation of histone H3 (Lys9/14) measured at 8 hrs post treatment by immunoblot analysis; format: cell-based; in short: as §3
# [13] = molecular target: T4, Polyamine deacetylase HDAC10 (Homo sapiens, UniProt Q969S8); assay: Inhibition of N-terminal GST-tagged/C-terminal His-tagged human HDAC10 (1 to 481 residues) expressed in baculovirus infected Sf9 insect cells using BPS HDAC substrate 3 after 30 mins by fluorescence assay
# T4 sequence (Q969S8 whole entry): T3 sequence (whole entry)
# In short: (§4)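 Run by a contract lab. Compound incubated with HDAC enzyme, HDAC substrate, BSA and HDAC buffer, in duplicate, at 37 °C for 30 min. Quenched with HDAC developer, then 15 min at room temperature. Fluorescence read at ex 360/em 460 nm. Percent activity = (F−Fb)/(Ft−Fb), using blank and solvent-control wells. IC50 from curve fitting.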
# [14] = molecular target: Histone deacetylase 5 (Homo sapiens) (UniProt Q9UQL6); assay: Inhibition of full length N-terminal GST-tagged human HDAC5 expressed in baculovirus infected Sf9 insect cells using BPS HDAC class 2a substrate at 1 uM after 30 mins by fluorescence assay relative to control; in short: as §4
# Histone deacetylase 2, sequence (Q92769 whole entry): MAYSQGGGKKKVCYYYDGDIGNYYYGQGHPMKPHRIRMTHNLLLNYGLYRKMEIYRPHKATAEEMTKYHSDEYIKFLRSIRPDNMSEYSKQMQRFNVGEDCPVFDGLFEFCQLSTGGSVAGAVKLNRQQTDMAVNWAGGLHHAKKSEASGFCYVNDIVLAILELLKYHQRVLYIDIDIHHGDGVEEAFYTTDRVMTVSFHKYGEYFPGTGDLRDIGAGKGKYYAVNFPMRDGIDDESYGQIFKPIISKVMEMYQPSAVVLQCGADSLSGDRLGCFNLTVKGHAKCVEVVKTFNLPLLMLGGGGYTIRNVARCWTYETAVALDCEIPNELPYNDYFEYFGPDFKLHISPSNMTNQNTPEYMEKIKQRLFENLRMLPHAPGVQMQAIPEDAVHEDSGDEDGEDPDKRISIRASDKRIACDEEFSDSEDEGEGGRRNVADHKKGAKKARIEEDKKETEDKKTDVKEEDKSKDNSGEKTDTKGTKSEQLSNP
# Histone deacetylase 5 (Homo sapiens), sequence (Q9UQL6 whole entry): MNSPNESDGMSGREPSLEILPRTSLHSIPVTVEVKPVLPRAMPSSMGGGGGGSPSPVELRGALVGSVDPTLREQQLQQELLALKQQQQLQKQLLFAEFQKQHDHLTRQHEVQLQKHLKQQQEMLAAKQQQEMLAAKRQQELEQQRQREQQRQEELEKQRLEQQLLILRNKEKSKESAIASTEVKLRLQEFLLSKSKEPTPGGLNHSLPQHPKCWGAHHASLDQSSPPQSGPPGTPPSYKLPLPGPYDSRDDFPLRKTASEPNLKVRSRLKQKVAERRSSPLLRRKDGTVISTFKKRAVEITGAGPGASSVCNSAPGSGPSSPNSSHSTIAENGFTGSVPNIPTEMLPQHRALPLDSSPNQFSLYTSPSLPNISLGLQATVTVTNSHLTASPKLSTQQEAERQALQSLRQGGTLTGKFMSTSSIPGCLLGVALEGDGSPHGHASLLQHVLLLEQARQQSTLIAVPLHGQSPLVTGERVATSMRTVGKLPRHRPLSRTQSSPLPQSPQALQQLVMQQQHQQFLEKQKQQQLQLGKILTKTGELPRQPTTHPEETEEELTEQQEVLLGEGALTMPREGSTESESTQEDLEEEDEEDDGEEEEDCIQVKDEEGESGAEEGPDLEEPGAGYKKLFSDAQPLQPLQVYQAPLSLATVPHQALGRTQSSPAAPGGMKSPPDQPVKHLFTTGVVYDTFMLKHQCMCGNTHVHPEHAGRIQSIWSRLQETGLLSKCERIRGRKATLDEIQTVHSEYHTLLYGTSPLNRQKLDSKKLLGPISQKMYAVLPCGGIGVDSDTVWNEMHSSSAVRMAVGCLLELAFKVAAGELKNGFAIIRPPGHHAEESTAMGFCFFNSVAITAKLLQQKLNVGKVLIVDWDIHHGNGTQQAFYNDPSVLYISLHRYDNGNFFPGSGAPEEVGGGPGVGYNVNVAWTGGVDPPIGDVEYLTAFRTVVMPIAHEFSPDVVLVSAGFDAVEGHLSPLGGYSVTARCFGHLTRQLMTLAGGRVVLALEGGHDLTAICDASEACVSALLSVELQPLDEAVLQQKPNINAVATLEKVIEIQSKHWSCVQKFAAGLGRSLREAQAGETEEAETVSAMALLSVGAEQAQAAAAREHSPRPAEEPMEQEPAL
# Histone deacetylase 1, sequence (Q13547 whole entry): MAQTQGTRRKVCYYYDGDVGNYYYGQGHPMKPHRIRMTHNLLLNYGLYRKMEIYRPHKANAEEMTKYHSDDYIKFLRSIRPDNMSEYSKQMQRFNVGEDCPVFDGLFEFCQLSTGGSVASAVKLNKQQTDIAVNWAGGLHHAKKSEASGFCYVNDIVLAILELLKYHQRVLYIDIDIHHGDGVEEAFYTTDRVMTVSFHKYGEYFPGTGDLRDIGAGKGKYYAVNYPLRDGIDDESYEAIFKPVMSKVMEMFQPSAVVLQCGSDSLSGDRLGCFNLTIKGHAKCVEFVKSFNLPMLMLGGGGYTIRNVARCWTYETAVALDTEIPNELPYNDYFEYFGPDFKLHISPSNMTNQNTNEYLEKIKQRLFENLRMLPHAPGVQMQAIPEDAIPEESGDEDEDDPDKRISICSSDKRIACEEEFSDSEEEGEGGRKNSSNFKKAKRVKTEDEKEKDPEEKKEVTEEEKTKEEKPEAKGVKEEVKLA
# Histone deacetylase 3/Nuclear receptor corepressor 2 (HDAC3/NCoR2), sequence (O15379 whole entry, the tested form may be a part): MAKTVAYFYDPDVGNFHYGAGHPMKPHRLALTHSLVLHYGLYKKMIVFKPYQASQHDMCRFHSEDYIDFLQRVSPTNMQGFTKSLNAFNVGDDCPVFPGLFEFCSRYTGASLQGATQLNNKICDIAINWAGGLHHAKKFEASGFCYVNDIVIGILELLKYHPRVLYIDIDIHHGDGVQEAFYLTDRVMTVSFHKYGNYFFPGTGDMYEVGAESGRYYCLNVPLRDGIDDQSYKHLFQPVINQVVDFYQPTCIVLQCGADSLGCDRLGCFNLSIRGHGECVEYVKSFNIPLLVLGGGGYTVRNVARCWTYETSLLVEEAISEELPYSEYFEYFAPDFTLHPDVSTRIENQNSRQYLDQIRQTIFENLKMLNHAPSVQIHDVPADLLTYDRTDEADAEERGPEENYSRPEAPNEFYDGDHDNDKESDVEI
# Histone deacetylase 3/Nuclear receptor corepressor 2 (HDAC3/NCoR2), sequence (Q9Y618 whole entry, further chain, the tested form may be a part): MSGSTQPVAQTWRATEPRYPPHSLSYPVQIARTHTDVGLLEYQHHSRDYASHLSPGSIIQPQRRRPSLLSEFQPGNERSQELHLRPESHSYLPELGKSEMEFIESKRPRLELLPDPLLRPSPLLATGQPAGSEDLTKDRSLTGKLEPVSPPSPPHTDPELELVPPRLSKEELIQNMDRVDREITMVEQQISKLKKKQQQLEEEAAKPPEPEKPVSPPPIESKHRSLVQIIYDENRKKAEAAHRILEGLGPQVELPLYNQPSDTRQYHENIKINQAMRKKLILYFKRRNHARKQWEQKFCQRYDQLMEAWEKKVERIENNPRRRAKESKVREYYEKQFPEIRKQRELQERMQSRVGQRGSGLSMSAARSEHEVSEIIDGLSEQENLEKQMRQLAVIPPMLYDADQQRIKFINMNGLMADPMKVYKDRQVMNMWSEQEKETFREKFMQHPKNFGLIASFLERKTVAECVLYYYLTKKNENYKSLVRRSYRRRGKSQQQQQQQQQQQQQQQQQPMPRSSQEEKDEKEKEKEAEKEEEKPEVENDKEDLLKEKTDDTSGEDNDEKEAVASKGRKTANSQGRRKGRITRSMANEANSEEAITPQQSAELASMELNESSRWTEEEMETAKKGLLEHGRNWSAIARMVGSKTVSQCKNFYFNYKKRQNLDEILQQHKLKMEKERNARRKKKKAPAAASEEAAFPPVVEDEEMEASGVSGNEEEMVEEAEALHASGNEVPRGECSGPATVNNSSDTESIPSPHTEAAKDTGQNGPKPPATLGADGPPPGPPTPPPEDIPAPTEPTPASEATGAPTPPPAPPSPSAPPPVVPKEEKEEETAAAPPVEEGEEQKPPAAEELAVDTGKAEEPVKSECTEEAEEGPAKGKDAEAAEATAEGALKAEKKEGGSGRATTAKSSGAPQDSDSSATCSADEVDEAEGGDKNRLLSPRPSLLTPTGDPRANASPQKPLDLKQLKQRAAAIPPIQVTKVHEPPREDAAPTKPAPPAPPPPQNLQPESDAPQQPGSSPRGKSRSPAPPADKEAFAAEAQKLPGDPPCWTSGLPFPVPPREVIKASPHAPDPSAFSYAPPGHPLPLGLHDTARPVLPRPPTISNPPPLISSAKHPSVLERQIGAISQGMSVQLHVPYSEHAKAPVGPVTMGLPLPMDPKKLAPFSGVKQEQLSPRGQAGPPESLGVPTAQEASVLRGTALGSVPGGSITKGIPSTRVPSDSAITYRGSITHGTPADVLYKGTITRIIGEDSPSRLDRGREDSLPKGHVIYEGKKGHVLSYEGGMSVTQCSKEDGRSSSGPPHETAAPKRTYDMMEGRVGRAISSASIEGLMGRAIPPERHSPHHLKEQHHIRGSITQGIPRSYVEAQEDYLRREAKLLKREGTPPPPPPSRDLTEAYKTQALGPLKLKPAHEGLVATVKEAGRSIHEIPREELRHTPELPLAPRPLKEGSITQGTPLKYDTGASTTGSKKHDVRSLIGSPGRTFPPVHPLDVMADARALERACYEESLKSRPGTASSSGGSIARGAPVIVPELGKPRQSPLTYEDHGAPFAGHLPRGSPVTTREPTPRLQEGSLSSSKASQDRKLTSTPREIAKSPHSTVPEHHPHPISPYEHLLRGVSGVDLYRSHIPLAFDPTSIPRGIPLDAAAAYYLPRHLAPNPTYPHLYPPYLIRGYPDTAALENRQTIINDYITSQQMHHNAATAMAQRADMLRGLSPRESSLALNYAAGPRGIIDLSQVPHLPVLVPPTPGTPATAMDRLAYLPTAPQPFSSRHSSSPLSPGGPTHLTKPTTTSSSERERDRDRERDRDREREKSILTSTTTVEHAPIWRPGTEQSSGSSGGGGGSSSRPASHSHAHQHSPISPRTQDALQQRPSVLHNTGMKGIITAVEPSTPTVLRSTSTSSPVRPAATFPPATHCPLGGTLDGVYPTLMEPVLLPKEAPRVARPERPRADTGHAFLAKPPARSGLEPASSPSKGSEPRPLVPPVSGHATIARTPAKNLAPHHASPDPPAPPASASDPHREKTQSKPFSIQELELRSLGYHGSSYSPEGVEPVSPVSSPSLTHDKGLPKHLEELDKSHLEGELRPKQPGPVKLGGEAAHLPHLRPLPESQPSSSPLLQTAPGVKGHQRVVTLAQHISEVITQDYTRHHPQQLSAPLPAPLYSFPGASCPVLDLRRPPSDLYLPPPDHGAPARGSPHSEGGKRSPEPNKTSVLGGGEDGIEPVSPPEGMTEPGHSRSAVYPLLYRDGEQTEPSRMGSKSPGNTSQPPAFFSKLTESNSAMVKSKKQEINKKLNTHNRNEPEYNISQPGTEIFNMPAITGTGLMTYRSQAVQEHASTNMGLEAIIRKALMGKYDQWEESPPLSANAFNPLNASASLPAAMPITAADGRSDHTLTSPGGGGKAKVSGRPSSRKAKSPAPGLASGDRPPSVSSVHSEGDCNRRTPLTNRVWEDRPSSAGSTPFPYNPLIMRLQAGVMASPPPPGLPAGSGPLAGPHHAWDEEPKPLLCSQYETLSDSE
Structure (SMILES),inhibition [1],inhibition [2],inhibition (Histone deacetylase 1),inhibition (Histone deacetylase 2),inhibition [4],IC50 [6],inhibition [7],inhibition [8],Activity (HCT-116 [3]),Activity (MDA-MB-231 [5]),inhibition (Homo sapiens [9]),IC50 (HCT-116 [10]),IC50 (MDA-MB-231 [11]),inhibition (Homo sapiens [12]),IC50 [13],inhibition [14]
CCC(=O)CC/C=C/[C@@H]1CC(=O)NCc2nc(cs2)C2=N[C@@](C)(CS2)C(=O)N[C@@H](C(C)C)C(=O)O1,< 15%,< 15%,30%,24%,< 15%,8000 nM,49%,,inactive,inactive,,,,,,
CCCCCCCC(=O)SCC/C=C/[C@@H]1CC(=O)NCc2nc(cs2)C2=N[C@@](C)(CS2)C(=O)N[C@@H](C(C)C)C(=O)O1 [LARGAZOLE],,,,,,,,,,,Dose-dependent effect,20 nM,1.6 nM,Dose-dependent effect,,
CC(C)[C@@H]1NC(=O)[C@]2(C)CSC(=N2)c2csc(n2)CNC(=O)C[C@@H](/C=C/CCS)OC1=O,,,,,,,,,,,,,,,0.5 nM,< 15%
CC(C)[C@@H]1NC(=O)[C@]2(C)CSC(=N2)c2csc(n2)CNC(=O)C[C@@H](/C=C/CCC(=O)O)OC1=O,< 15%,20%,< 15%,< 15%,17%,,19%,< 15%,inactive,inactive,,,,,,
CC(=O)CC(=O)NC/C=C/[C@@H]1CC(=O)NCc2nc(cs2)C2=N[C@@](C)(CS2)C(=O)N[C@@H](C(C)C)C(=O)O1,< 15%,< 15%,< 15%,< 15%,22%,,< 15%,< 15%,inactive,inactive,,,,,,

# More lines, main results first:
inhibition [1],inhibition [2],inhibition (Histone deacetylase 1),inhibition (Histone deacetylase 2),inhibition [4],IC50 [6],inhibition [7],inhibition [8],Structure (SMILES),Activity (HCT-116 [3]),Activity (MDA-MB-231 [5]),inhibition (Homo sapiens [9]),IC50 (HCT-116 [10]),IC50 (MDA-MB-231 [11]),inhibition (Homo sapiens [12]),IC50 [13],inhibition [14]
< 15%,< 15%,< 15%,< 15%,< 15%,,< 15%,< 15%,CC(C)[C@@H]1NC(=O)[C@]2(C)CSC(=N2)c2csc(n2)CNC(=O)C[C@@H](/C=C/CCN)OC1=O,inactive,inactive,,,,,,
< 15%,24%,< 15%,< 15%,< 15%,,< 15%,< 15%,CCC/C=C/[C@@H]1CC(=O)NCc2nc(cs2)C2=N[C@@](C)(CS2)C(=O)N[C@@H](C(C)C)C(=O)O1,inactive,inactive,,,,,,
